The source of these data is ChEMBL document CHEMBL2375276, “Antibacterial oxazolidinone analogues having a N-hydroxyacetyl-substituted seven-membered [1,2,5]triazepane or [1,2,5]oxadiazepane C-ring unit” (Eur J Med Chem, 2013).

Converted amounts (≈) assume the structure as drawn.

What all share (assay type): functional
Assay [1] relates to Staphylococcus aureus. Briefly: Antibacterial activity against Staphylococcus aureus SR20549 clinical isolate assessed as growth inhibition by CLSI broth microdilution method. Summed up:
(§1)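 MIC by CLSI broth microdilution in cation-adjusted Mueller-Hinton broth; S. pneumoniae medium supplemented with 5% lysed horse blood.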

Assay [2] has as its system Streptococcus pneumoniae. Description: Antibacterial activity against Streptococcus pneumoniae SR26207 clinical isolate assessed as growth inhibition by CLSI broth microdilution method. An outline of the steps:
as §1

Assay [3] deals with Enterococcus faecium. Description: Antibacterial activity against Enterococcus faecium SR7940 clinical isolate assessed as growth inhibition by CLSI broth microdilution method. Summed up: as §1
(In general: Dilution methods test growth across graded concentrations, often in twofold steps.)

The test system of assay [4] is Staphylococcus aureus. Briefly: Antibacterial activity against linezolid-resistant Staphylococcus aureus NRS271 assessed as growth inhibition by CLSI broth microdilution method. Summed up: (§2)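 MIC by CLSI broth microdilution in cation-adjusted Mueller-Hinton broth. Lowest concentration inhibiting growth taken as MIC.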
Assay [5] relates to Enterococcus faecalis. Briefly: Antibacterial activity against Enterococcus faecalis SR1004 clinical isolate assessed as growth inhibition by CLSI broth microdilution method. Summed up:
as §1

In assay [6] the test system is Haemophilus influenzae. Briefly: Antibacterial activity against Haemophilus influenzae SR27914 clinical isolate assessed as growth inhibition by CLSI broth microdilution method. An outline of the steps:
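MIC by CLSI broth microdilution using Haemophilus test medium.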

In assay [7] the test system is Staphylococcus aureus. Description: Antibacterial activity against Staphylococcus aureus Smith assessed as growth inhibition by CLSI broth microdilution method. Summed up: as §1
Assay [8] concerns Moraxella catarrhalis. Description: Antibacterial activity against Moraxella catarrhalis SR26840 clinical isolate assessed as growth inhibition by CLSI broth microdilution method. Summed up:
as §1

For assay [9], the system named is Staphylococcus aureus. Description: Antibacterial activity against methicillin-resistant Staphylococcus aureus SR3637 infected in JCL/ICR mouse systemic infection model assessed as mortality administered as iv measured over 7 days. Particulars: 168 h. Summed up:
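Five-week-old male JCL/ICR mice (20–25 g), five per group. Infected intraperitoneally with 0.5 or 1.0 mL bacterial suspension (about 100× LD50). Intravenous dosing 1 h post-infection. Mortality followed 7 days; ED50 with 95% confidence limits by logit method.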

Assay [10] has as its system Staphylococcus aureus. Description: Antibacterial activity against methicillin-resistant Staphylococcus aureus SR3637 assessed as growth inhibition by CLSI broth microdilution method. Summed up:
as §2

Assay [11] concerns Moraxella catarrhalis. Description: Ratio of linezolid MIC to compound MIC for Moraxella catarrhalis SR26840 clinical isolate.
The subject of assay [12] is Streptococcus pneumoniae. Briefly: Ratio of eperezolid MIC to compound MIC for Streptococcus pneumoniae SR26207 clinical isolate.
Assay [13] has as its system Staphylococcus aureus. Description: Ratio of linezolid MIC to compound MIC for Staphylococcus aureus Smith.
Assay [14] has as its system Haemophilus influenzae. Description: Ratio of linezolid MIC to compound MIC for Haemophilus influenzae SR27914 clinical isolate.
The test system of assay [15] is Staphylococcus aureus. Description: Ratio of eperezolid MIC to compound MIC for Staphylococcus aureus SR20549 clinical isolate.
The test system of assay [16] is Enterococcus faecalis. Description: Ratio of eperezolid MIC to compound MIC for Enterococcus faecalis SR1004 clinical isolate.
Assay [17] deals with Streptococcus pneumoniae. Description: Ratio of linezolid MIC to compound MIC for Streptococcus pneumoniae SR26207 clinical isolate.
The test system of assay [18] is Haemophilus influenzae. Briefly: Ratio of eperezolid MIC to compound MIC for Haemophilus influenzae SR27914 clinical isolate.
The subject of assay [19] is Enterococcus faecium. Description: Ratio of linezolid MIC to compound MIC for Enterococcus faecium SR7940 clinical isolate.
Assay [20] deals with Moraxella catarrhalis. Briefly: Ratio of eperezolid MIC to compound MIC for Moraxella catarrhalis SR26840 clinical isolate.
For assay [21], the system named is Enterococcus faecium. Description: Ratio of eperezolid MIC to compound MIC for Enterococcus faecium SR7940 clinical isolate.
Assay [22] concerns Enterococcus faecalis. Briefly: Ratio of linezolid MIC to compound MIC for Enterococcus faecalis SR1004 clinical isolate.
In assay [23] the test system is Staphylococcus aureus. Description: Ratio of eperezolid MIC to compound MIC for Staphylococcus aureus Smith.
Assay [24] relates to Staphylococcus aureus. Description: Ratio of linezolid MIC to compound MIC for Staphylococcus aureus SR20549 clinical isolate.

With `O=C(CO)N1CCN(c2c(F)cc(N3C[C@H](Cn4ccnn4)OC3=O)cc2F)CCO1`, the MIC with Staphylococcus aureus [1] was 1 µg/mL (≈ 2.28 µM); in the assay on Streptococcus pneumoniae [2], 1 µg/mL (≈ 2.28 µM); in the assay on Enterococcus faecium [3] it was 2 µg/mL (≈ 4.56 µM); in the assay with Staphylococcus aureus [4], 16 µg/mL (≈ 36.5 µM); in the assay on Enterococcus faecalis [5], 2 µg/mL (≈ 4.56 µM); in the assay on Haemophilus influenzae [6], 16 µg/mL (≈ 36.5 µM). Moreover, the MIC in the assay with Staphylococcus aureus [7] was 2 µg/mL (≈ 4.56 µM); in the assay with Moraxella catarrhalis [8] it was 8 µg/mL (≈ 18.2 µM).

In the case of `O=C(CO)N1CCN(c2ccc(N3C[C@H](Cn4ccnn4)OC3=O)cc2F)CCN1`, the MIC amounted to 2 µg/mL (≈ 4.77 µM) with Staphylococcus aureus [1]; 1 µg/mL (≈ 2.38 µM) in the assay on Streptococcus pneumoniae [2]; 4 µg/mL (≈ 9.54 µM) in the assay on Enterococcus faecium [3]; 64 µg/mL (≈ 153 µM) in the assay with Staphylococcus aureus [4]; 4 µg/mL (≈ 9.54 µM) with Enterococcus faecalis [5]; 16 µg/mL (≈ 38.1 µM) in the assay with Haemophilus influenzae [6]. For the same compound, the MIC in the assay on Staphylococcus aureus [7] was found to be 4 µg/mL (≈ 9.54 µM); in the assay with Moraxella catarrhalis [8] it was 8 µg/mL (≈ 19.1 µM). The ED50 – broadly, the midpoint of the dose-response relation – with Staphylococcus aureus [9] was 0.77 mg/kg.

On to `O=C(CO)N1CCN(c2c(F)cc(N3C[C@H](CNc4ccon4)OC3=O)cc2F)CCO1`, for which the MIC in the assay on Staphylococcus aureus [1] worked out at 0.25 µg/mL (≈ 0.551 µM); in the assay on Streptococcus pneumoniae [2], 0.25 µg/mL (≈ 0.551 µM); in the assay on Enterococcus faecium [3], 1 µg/mL (≈ 2.21 µM); in the assay on Staphylococcus aureus [4], 8 µg/mL (≈ 17.6 µM); in the assay on Enterococcus faecalis [5] it was 0.5 µg/mL (≈ 1.1 µM); in the assay on Haemophilus influenzae [6], 16 µg/mL (≈ 35.3 µM). Moreover, the MIC in the assay on Staphylococcus aureus [7] was found to be 0.5 µg/mL (≈ 1.1 µM); with Staphylococcus aureus [10], 0.25 µg/mL (≈ 0.551 µM); with Moraxella catarrhalis [8], 4 µg/mL (≈ 8.82 µM). In the assay with Staphylococcus aureus [9], the ED50 was over 10 mg/kg.

Take `CC(=O)NC[C@H]1CN(c2cc(F)c(N3CCON(C(=O)CO)CC3)c(F)c2)C(=O)O1`: the MIC in the assay on Staphylococcus aureus [1] was 2 µg/mL (≈ 4.67 µM); in the assay on Streptococcus pneumoniae [2], 1 µg/mL (≈ 2.33 µM); with Enterococcus faecium [3], 2 µg/mL (≈ 4.67 µM); in the assay on Staphylococcus aureus [4], 32 µg/mL (≈ 74.7 µM); in the assay with Enterococcus faecalis [5], 4 µg/mL (≈ 9.34 µM); with Haemophilus influenzae [6] it was 16 µg/mL (≈ 37.3 µM). Besides, the figures for the MIC in the assay with Staphylococcus aureus [7] and with Moraxella catarrhalis [8] were 2 µg/mL (≈ 4.67 µM) and 8 µg/mL (≈ 18.7 µM), respectively.

Turning to `CC(=S)NC[C@H]1CN(c2cc(F)c(N3CCON(C(=O)CO)CC3)c(F)c2)C(=O)O1`, the Ratio in the assay on Moraxella catarrhalis [11], with Streptococcus pneumoniae [12], with Staphylococcus aureus [13], with Haemophilus influenzae [14], in the assay with Staphylococcus aureus [15] and in the assay with Enterococcus faecalis [16] was 4 in each case. Also, the Ratio in the assay with Streptococcus pneumoniae [17], in the assay with Haemophilus influenzae [18], in the assay on Enterococcus faecium [19], in the assay with Moraxella catarrhalis [20], in the assay with Enterococcus faecium [21] and in the assay on Enterococcus faecalis [22] was 4 in each case. Also, the Ratio with Staphylococcus aureus [23] and with Staphylococcus aureus [24] was 4 each time. In addition, the MIC was 0.125 µg/mL (≈ 0.281 µM) with Staphylococcus aureus [1]; 0.063 µg/mL (≈ 0.142 µM) with Streptococcus pneumoniae [2]; 0.25 µg/mL (≈ 0.562 µM) in the assay with Enterococcus faecium [3]; 2 µg/mL (≈ 4.5 µM) with Staphylococcus aureus [4]; 0.25 µg/mL (≈ 0.562 µM) in the assay on Enterococcus faecalis [5]; 4 µg/mL (≈ 9 µM) with Haemophilus influenzae [6]. The results for the MIC with Staphylococcus aureus [7] and in the assay with Moraxella catarrhalis [8] were 0.25 µg/mL (≈ 0.562 µM) and 1 µg/mL (≈ 2.25 µM), respectively.

For `CC(=O)NC[C@H]1CN(c2ccc(N3CCNN(C(=O)CO)CC3)c(F)c2)C(=O)O1`, the MIC with Staphylococcus aureus [1] is 4 µg/mL (≈ 9.77 µM); with Streptococcus pneumoniae [2], 1 µg/mL (≈ 2.44 µM); in the assay with Enterococcus faecium [3], 4 µg/mL (≈ 9.77 µM); in the assay on Staphylococcus aureus [4], 64 µg/mL (≈ 156 µM); in the assay with Enterococcus faecalis [5] it was 2 µg/mL (≈ 4.88 µM); with Haemophilus influenzae [6], 16 µg/mL (≈ 39.1 µM). Besides, the MIC in the assay on Staphylococcus aureus [7] is 2 µg/mL (≈ 4.88 µM); with Moraxella catarrhalis [8], 8 µg/mL (≈ 19.5 µM).

`O=C1O[C@@H](CNc2ccon2)CN1c1cc(F)c(N2CCNOCC2)c(F)c1`: the MIC in the assay with Staphylococcus aureus [1] stood at 0.5 µg/mL (≈ 1.26 µM); in the assay on Streptococcus pneumoniae [2], 0.125 µg/mL (≈ 0.316 µM); in the assay on Enterococcus faecium [3], 1 µg/mL (≈ 2.53 µM); in the assay with Staphylococcus aureus [4], 16 µg/mL (≈ 40.5 µM); in the assay with Enterococcus faecalis [5], 0.5 µg/mL (≈ 1.26 µM); with Haemophilus influenzae [6] it was 16 µg/mL (≈ 40.5 µM). Besides, the MIC in the assay with Staphylococcus aureus [7] came out at 1 µg/mL (≈ 2.53 µM); with Moraxella catarrhalis [8] it was 4 µg/mL (≈ 10.1 µM).

Consider `COC(=S)NC[C@H]1CN(c2cc(F)c(N3CCON(C(=O)CO)CC3)c(F)c2)C(=O)O1`, for which the Ratio with Moraxella catarrhalis [11], with Streptococcus pneumoniae [12], with Staphylococcus aureus [13], in the assay on Haemophilus influenzae [14], in the assay on Staphylococcus aureus [15] and with Enterococcus faecalis [16] was 4 in each case. Also, the Ratio with Streptococcus pneumoniae [17], with Haemophilus influenzae [18], with Enterococcus faecium [19], with Moraxella catarrhalis [20], with Enterococcus faecium [21] and in the assay with Enterococcus faecalis [22] was 4 each time. In addition, the Ratio in the assay with Staphylococcus aureus [23] and in the assay on Staphylococcus aureus [24] was 4 throughout. The MIC is 0.25 µg/mL (≈ 0.543 µM) with Staphylococcus aureus [1]; 0.125 µg/mL (≈ 0.271 µM) in the assay on Streptococcus pneumoniae [2]; 0.25 µg/mL (≈ 0.543 µM) in the assay with Enterococcus faecium [3]; 2 µg/mL (≈ 4.34 µM) in the assay with Staphylococcus aureus [4]; 0.5 µg/mL (≈ 1.09 µM) in the assay on Enterococcus faecalis [5]; 4 µg/mL (≈ 8.69 µM) in the assay with Haemophilus influenzae [6]. The MIC with Staphylococcus aureus [7] was determined as 0.25 µg/mL (≈ 0.543 µM); with Moraxella catarrhalis [8], 1 µg/mL (≈ 2.17 µM).
